Laboratory results published in ChEMBL document CHEMBL1125894, “Dual-action cephalosporins: cephalosporin 3'-quaternary ammonium quinolones” (1991).
In brackets after ≈: the same amount, converted by molar mass.

Assays:
Enterobacter cloacae [1] = assay: In vitro antibacterial activity against Enterobacter cloacae P99; type: functional
Outline: (§1)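 Serial 2-fold dilutions in the NCCLS broth microdilution method for aerobic nonfastidious organisms, with an 18-h incubation. The value is reported as the minimum inhibitory concentration (MIC).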

Citrobacter freundii = assay: In vitro antibacterial activity against Citrobacter freundii BS 16; type: functional; outline: as §1
Enterobacter cloacae [2] = assay: In vitro antibacterial activity against Enterobacter cloacae 5699; type: functional; outline: as §1
Escherichia coli [3] = assay: Antibacterial activity against Escherichia coli DC-O; type: functional; outline: as §1
[4] = target: T1, Penicillin-binding protein 1A (Escherichia coli K-12) (UniProt P02918); assay: Concentration required for 90% inhibition against 90 kDa penicillin-binding protein 1a binding using [14C]-Pen G as the radioligand.
T1 sequence (whole entry): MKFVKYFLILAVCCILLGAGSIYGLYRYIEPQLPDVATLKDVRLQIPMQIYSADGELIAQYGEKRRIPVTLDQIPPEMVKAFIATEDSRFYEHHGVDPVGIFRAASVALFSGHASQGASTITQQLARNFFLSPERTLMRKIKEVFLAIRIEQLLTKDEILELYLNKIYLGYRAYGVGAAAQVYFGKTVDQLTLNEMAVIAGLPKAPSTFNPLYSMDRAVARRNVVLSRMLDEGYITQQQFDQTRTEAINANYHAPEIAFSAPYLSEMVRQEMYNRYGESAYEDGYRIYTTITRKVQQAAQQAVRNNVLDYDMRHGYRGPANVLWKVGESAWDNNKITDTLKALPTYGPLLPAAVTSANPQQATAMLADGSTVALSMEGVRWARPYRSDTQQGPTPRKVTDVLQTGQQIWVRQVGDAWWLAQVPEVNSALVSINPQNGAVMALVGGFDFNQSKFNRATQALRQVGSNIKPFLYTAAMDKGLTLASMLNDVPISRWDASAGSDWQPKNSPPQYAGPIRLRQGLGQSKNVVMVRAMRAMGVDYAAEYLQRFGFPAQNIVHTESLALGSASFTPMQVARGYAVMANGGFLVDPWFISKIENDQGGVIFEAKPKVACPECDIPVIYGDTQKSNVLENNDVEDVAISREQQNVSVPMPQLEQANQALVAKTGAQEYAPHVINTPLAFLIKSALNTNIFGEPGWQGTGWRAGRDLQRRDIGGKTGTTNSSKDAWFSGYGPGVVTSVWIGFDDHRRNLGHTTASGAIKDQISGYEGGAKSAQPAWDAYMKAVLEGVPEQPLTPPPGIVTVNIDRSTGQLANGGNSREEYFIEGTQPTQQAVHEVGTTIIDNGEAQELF
Outline: (§2)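 Solubilized membranes from sonicated E. coli DC-0 were used. PBP binding was measured as inhibition of [14C]penicillin G binding to each PBP.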

Streptococcus pneumoniae = assay: In vitro antibacterial activity against Streptococcus pneumoniae 6301; type: functional
Outline: (§3)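 Broth macrodilution with serial 2-fold dilutions in cation-supplemented Mueller-Hinton broth containing 10% goat serum. The value is reported as the MIC.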

Escherichia coli [5] = assay: Concentration required for 90% inhibition against 60 kDa penicillin-binding protein 3 binding using [14C]-Pen G as the radioligand.; outline: as §2
Pseudomonas aeruginosa = assay: In vitro antibacterial activity against Pseudomonas aeruginosa 5712; type: functional; outline: as §1
Streptococcus pyogenes = assay: In vitro antibacterial activity against Streptococcus pyogenes 4; type: functional; outline: as §3
[6] = target: T2, Peptidoglycan D,D-transpeptidase MrdA (Escherichia coli K-12) (UniProt P0AD65); assay: Concentration required for 90% inhibition against 66 kDa penicillin-binding protein 2 binding using [14C]-Pen G as the radioligand.; outline: as §2
T2 sequence (whole entry): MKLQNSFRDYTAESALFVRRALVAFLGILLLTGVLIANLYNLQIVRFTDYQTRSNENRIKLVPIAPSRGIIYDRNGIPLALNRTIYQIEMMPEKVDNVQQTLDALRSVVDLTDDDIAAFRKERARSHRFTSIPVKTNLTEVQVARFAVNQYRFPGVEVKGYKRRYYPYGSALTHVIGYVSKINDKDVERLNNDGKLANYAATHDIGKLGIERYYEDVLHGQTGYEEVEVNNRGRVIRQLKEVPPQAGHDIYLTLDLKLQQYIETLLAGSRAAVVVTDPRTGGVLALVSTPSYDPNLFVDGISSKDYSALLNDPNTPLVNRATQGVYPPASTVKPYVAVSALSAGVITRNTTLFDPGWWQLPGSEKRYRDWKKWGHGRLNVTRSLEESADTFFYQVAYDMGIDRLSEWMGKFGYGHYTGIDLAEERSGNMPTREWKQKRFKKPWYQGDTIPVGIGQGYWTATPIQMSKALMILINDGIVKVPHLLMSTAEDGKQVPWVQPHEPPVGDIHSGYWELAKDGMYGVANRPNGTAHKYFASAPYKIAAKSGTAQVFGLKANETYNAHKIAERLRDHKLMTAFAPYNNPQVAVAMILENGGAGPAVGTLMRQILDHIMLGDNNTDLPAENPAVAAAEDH

Staphylococcus aureus [7] = assay: In vitro antibacterial activity against Staphylococcus aureus 95(MR); type: functional
Outline: (§4)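 Staphylococci were tested by the standard agar dilution procedure using serial 2-fold dilutions of agent. The value is reported as the MIC.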

Serratia marcescens = assay: In vitro antibacterial activity against Serratia marcescens SM; type: functional; outline: as §1
Staphylococcus aureus [8] = assay: In vitro antibacterial activity against Staphylococcus aureus Smith(MS); type: functional; outline: as §4
[9] = target: T3, Penicillin-binding protein 1B (Escherichia coli K-12) (UniProt P02919); assay: Concentration required for 90% inhibition against 90 kDa penicillin-binding protein 1b binding using [14C]-Pen G as the radioligand.; outline: as §2
T3 sequence (whole entry): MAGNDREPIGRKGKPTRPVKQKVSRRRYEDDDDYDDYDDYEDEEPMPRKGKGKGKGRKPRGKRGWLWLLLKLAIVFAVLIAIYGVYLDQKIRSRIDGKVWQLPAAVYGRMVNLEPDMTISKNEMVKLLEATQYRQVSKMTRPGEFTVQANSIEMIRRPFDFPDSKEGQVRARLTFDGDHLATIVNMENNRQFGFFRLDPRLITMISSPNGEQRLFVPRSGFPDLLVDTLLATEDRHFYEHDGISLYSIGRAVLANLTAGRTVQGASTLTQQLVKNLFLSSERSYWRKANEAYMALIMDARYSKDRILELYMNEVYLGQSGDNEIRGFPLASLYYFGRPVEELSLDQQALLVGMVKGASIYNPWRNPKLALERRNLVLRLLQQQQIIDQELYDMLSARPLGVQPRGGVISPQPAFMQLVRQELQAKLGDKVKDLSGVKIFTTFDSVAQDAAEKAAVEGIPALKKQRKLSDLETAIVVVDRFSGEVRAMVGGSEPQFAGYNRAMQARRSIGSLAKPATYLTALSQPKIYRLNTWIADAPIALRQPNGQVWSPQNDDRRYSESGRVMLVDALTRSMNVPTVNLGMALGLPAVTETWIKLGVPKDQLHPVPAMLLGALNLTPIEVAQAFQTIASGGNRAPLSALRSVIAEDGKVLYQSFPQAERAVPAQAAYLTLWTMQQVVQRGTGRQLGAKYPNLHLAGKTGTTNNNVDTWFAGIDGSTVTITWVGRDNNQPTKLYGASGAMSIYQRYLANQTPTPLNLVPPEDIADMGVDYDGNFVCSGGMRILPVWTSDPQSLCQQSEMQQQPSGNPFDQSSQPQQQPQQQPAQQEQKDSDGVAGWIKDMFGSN

Escherichia coli [10] = assay: In vitro antibacterial activity against Escherichia coli 257; type: functional; outline: as §1
Klebsiella pneumoniae = assay: In vitro antibacterial activity against Klebsiella pneumoniae A; type: functional; outline: as §1

Q: What does the source list for `C[N+]1(CC2=C(C(=O)[O-])N3C(=O)[C@@H](NC(=O)COc4ccccc4)[C@H]3SC2)CCN(c2c(F)cc3c(=O)c(C(=O)O)cn(CCF)c3c2F)CC1`?
A: MIC (Enterobacter cloacae [1]): 0.5 mg/L (≈ 0.699 µM); MIC (Citrobacter freundii): 2 mg/L (≈ 2.79 µM); MIC (Enterobacter cloacae [2]): 0.5 mg/L (≈ 0.699 µM); MIC (Escherichia coli [3]): 8 mg/L (≈ 11.2 µM); Concentration [4]: 10 µg/mL; MIC (Streptococcus pneumoniae): 0.25 mg/L (≈ 0.349 µM); Concentration (Escherichia coli [5]): 2 µg/mL; MIC (Pseudomonas aeruginosa): 32 mg/L (≈ 44.7 µM); MIC (Streptococcus pyogenes): 0.063 mg/L (≈ 0.088 µM); Concentration [6]: > 100 µg/mL; MIC (Staphylococcus aureus [7]): 1 mg/L (≈ 1.4 µM); MIC (Serratia marcescens): 2 mg/L (≈ 2.79 µM); MIC (Staphylococcus aureus [8]): 0.5 mg/L (≈ 0.699 µM); Concentration [9]: 100 µg/mL; MIC (Escherichia coli [10]): 0.5 mg/L (≈ 0.699 µM); MIC (Klebsiella pneumoniae): 0.5 mg/L (≈ 0.699 µM)

Q: For `C[N+]1(CC2=C(C(=O)[O-])N3C(=O)[C@@H](NC=O)[C@H]3SC2)CCN(c2c(F)cc3c(=O)c(C(=O)O)cn(CCF)c3c2F)CC1`, which MIC (Enterobacter cloacae [1]) is on record?
A: 0.5 mg/L (≈ 0.82 µM)

Q: And the MIC (Citrobacter freundii)?
A: 16 mg/L (≈ 26.2 µM)

Q: And the MIC (Enterobacter cloacae [2])?
A: 4 mg/L (≈ 6.56 µM)

Q: What about the MIC (Streptococcus pneumoniae) of the same compound?
A: 16 mg/L (≈ 26.2 µM)

Q: What about the MIC (Pseudomonas aeruginosa) of the same compound?
A: 128 mg/L (≈ 210 µM)

Q: And the MIC (Streptococcus pyogenes)?
A: 8 mg/L (≈ 13.1 µM)

Q: What about the MIC (Staphylococcus aureus [7]) of the same compound?
A: 1 mg/L (≈ 1.64 µM)

Q: And the MIC (Serratia marcescens)?
A: 8 mg/L (≈ 13.1 µM)

Q: What about the MIC (Staphylococcus aureus [8]) of the same compound?
A: 4 mg/L (≈ 6.56 µM)

Q: What about the MIC (Escherichia coli [10]) of the same compound?
A: 2 mg/L (≈ 3.28 µM)

Q: What about the MIC (Klebsiella pneumoniae) of the same compound?
A: 2 mg/L (≈ 3.28 µM)

Q: For `CO/N=C(\C(=O)N[C@@H]1C(=O)N2C(C(=O)O)=C(COC(=O)c3cn(CCF)c4c(F)c(N5CCN(C)CC5)c(F)cc4c3=O)CS[C@H]12)c1csc(N)n1`, which MIC (Enterobacter cloacae [1]) is on record?
A: 0.125 mg/L (≈ 0.163 µM)

Q: And the MIC (Citrobacter freundii)?
A: 0.25 mg/L (≈ 0.327 µM)

Q: What about the MIC (Enterobacter cloacae [2]) of the same compound?
A: 0.25 mg/L (≈ 0.327 µM)

Q: What about the MIC (Escherichia coli [3]) of the same compound?
A: 0.12 mg/L (≈ 0.157 µM)

Q: And the Concentration [4]?
A: 0.1 µg/mL

Q: And the MIC (Streptococcus pneumoniae)?
A: < 0.008 mg/L

Q: And the Concentration (Escherichia coli [5])?
A: 0.1 µg/mL

Q: And the MIC (Pseudomonas aeruginosa)?
A: 16 mg/L (≈ 20.9 µM)

Q: What about the MIC (Streptococcus pyogenes) of the same compound?
A: < 0.008 mg/L

Q: And the Concentration [6]?
A: 100 µg/mL

Q: What about the MIC (Staphylococcus aureus [7]) of the same compound?
A: 1 mg/L (≈ 1.31 µM)

Q: And the MIC (Serratia marcescens)?
A: 0.125 mg/L (≈ 0.163 µM)

Q: And the MIC (Staphylococcus aureus [8])?
A: 1 mg/L (≈ 1.31 µM)

Q: What about the Concentration [9] of the same compound?
A: 2 µg/mL

Q: What about the MIC (Escherichia coli [10]) of the same compound?
A: 0.063 mg/L (≈ 0.0824 µM)

Q: What about the MIC (Klebsiella pneumoniae) of the same compound?
A: 0.125 mg/L (≈ 0.163 µM)

Q: `CCn1cc(C(=O)O)c(=O)c2cc(F)c(N3CC[N+](C)(CC4=C(C(=O)[O-])N5C(=O)[C@@H](NC(=O)/C(=N\OC)c6csc(N)n6)[C@H]5SC4)CC3)cc21` was tested. Which MIC (Enterobacter cloacae [1]) did it give?
A: 1 mg/L (≈ 1.37 µM)

Q: And the MIC (Citrobacter freundii)?
A: 4 mg/L (≈ 5.49 µM)

Q: And the MIC (Enterobacter cloacae [2])?
A: 1 mg/L (≈ 1.37 µM)

Q: What about the MIC (Streptococcus pneumoniae) of the same compound?
A: 0.063 mg/L (≈ 0.0864 µM)

Q: What about the MIC (Pseudomonas aeruginosa) of the same compound?
A: 64 mg/L (≈ 87.8 µM)

Q: What about the MIC (Streptococcus pyogenes) of the same compound?
A: 0.125 mg/L (≈ 0.172 µM)

Q: And the MIC (Staphylococcus aureus [7])?
A: 4 mg/L (≈ 5.49 µM)

Q: What about the MIC (Serratia marcescens) of the same compound?
A: 1 mg/L (≈ 1.37 µM)

Q: And the MIC (Staphylococcus aureus [8])?
A: 2 mg/L (≈ 2.74 µM)

Q: And the MIC (Escherichia coli [10])?
A: 0.5 mg/L (≈ 0.686 µM)

Q: What about the MIC (Klebsiella pneumoniae) of the same compound?
A: 1 mg/L (≈ 1.37 µM)
